Screens (PubChem BioAssay)
This excerpt belongs to a sample that is enriched for hits.
Diaph act CS: compounds boosting diaphorase resazurin reduction – biochemical, uHTS, resorufin fluorescence, counter-screen for diaphorase-coupled primary assays, primary screen; Diaphorase/resazurin coupled assay, 16 min; stronger effect = higher value; 1 = vehicle wells, 0 = NADH-free wells; activation factor at 20 µM; 190,000 compounds, 0.005% hits; AID 1229, 2008;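 active means diaphorase activity raised at least twofold by the compound at 20 µM; inactive means activation factor below 2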
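System – purified diaphorase enzyme from Clostridium kluyveri · Input – enzyme 0.07 U/mL final · Also added – final NADH 0.114 mM, resazurin 0.1 mM · Measured by – fluorescence of resorufin, 544 nm excitation, 590 nm emission · Timing – 16 min enzyme reaction, ambient temperature · Measure – resorufin increase flagging diaphorase activators or reducers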
DTT redox prof: compounds producing H2O2 with reducing agent – biochemical, NIH compound library profiling, artefact control for MLSCN library redox annotation, primary screen | DTT-dependent redox cycling H2O2, phenol red/HRP absorbance; 100% = 100 µM peroxide control, 0% = buffer | activation, % at 10 µM | 200,000 compounds, 0.03% hits | AID 878, 2007;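 active means activation of at least 50% relative to the plate's high and low controls in the primary single-dose screen; inactive means activation below 50%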;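 further: compound incubated with DTT at 0.8 mM final as the reducing agent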
Lmaj promast: Leishmania major promastigote growth inhibition, primary screen | Leishmania major promastigotes, resazurin fluorescence viability | inhibition, % at 10 µM | 200,000 compounds, 9% hits;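 further: promastigotes grown with compound for 44 hours at 28 °C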
PfGluPho inh: PfG6PD enzyme inhibitors, primary screen, biochemical, fluorescence intensity, uHTS. inhibition, % at 20 µM. PfGluPho enzyme, NADPH resazurin-diaphorase fluorescence. AID 504690, 2011. glucose-6-phosphate dehydrogenase-6-phosphogluconolactonase (Plasmodium falciparum 3D7). 350,000 compounds, 0.78% hits;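 active means inhibition reaching at least a set limit at 20 µM in the primary screen, cut at about 59% in these data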;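 further: 0% = DMSO wells with substrate and 100% = DMSO wells lacking glucose-6-phosphate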
G6PDH counter: L. mesenteroides G6PDH inhibitors, counter-screen for G6PDH-coupled screening assays, biochemical, Leuconostoc mesenteroides enzyme; Purified L. mesenteroides G6PDH, diaphorase/resazurin coupled fluorescence, 45 min; inhibition, % at 5 µM; 200,000 compounds, 0.12% hits; AID 1020, 2008
Diaph inh CS: diaphorase inhibitors and chemical oxidizers, primary screen, counter-screen for diaphorase-coupled primary assays, biochemical, uHTS, resorufin fluorescence. inhibition, % at 20 µM. 190,000 compounds, 0.69% hits. diaphorase resazurin-to-resorufin fluorescence, NADH, 16 min; bacterial (C. kluyveri) enzyme, not human. AID 1217, 2008;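 active means primary screen inhibition at 20 µM above a set limit, cut at about 50% in these data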;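 further: plate controls were DMSO with full reaction for no effect and wells lacking NADH for full effect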
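material = Clostridium kluyveri diaphorase enzyme | amount = 0.14 U/mL diaphorase, enzyme working solution | schedule = incubation 16 min, room temperature | detection = fluorescence of resorufin formed from resazurin, Ex 544/Em 590 nm | benchmarks = positive control minus NADH, DMSO neutral control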
* marks the source's active call; other numbers are inactive results; nt = no result shown. Unless noted, no stated cut-off is given here; in the data, active means inhibition above about 50%; inactive means the rest.

SMILES | Diaph act CS | DTT redox prof | Lmaj promast | PfGluPho inh | G6PDH counter | Diaph inh CS
Cc1c(NC(=O)c2cc(S(=O)(=O)N3CCCCC3)ccc2Cl)c(=O)n(-c2ccccc2)n1C | nt | nt | nt | -10.1 | nt | nt
COc1ccc(CNC(=O)COC(=O)c2ccccn2)cc1 | 0.9 | 0.0 | -7.4 | -12.7 | 13.1 | 10.7
CC1(C)C2CCC1(C)C(SC(=N)N)C2 (stereo not given) | nt | nt | nt | 11.3 | nt | nt
Cc1ccccc1-n1c(C)cc(/C=N/NC(=O)c2ccncc2)c1C | 1 | 1.7 | 3.6 | -1.9 | 2.2 | -3.7
CN(c1ccccc1)S(=O)(=O)c1ccc(NC(=S)NC(=O)C2CC2)cc1 | 0.8 | -0.3 | 74.7* | -0.8 | 10.4 | 22.9
COc1ccc(Br)cc1S(=O)(=O)n1ccnc1C | 0.9 | 0.9 | 5.5 | -10.0 | 1.2 | 6.0
CCN1CCN(C(=O)C2c3cc(OC)c(OC)cc3C(=O)N(C)C2c2ccc(SC)cc2)CC1 (stereo not given) | 0.9 | 1.7 | 76.5* | -13.2 | 2.8 | 13.3
CCN(CC(=O)Nc1ccc2c(c1)OCCO2)C(=O)c1cc(Cl)nc2ccccc12 | nt | nt | nt | -25.9 | nt | nt
O=[N+]([O-])c1cccc(COc2ccccc2CN2CCOCC2)c1 | nt | nt | nt | 24.3 | nt | nt
CC(C)=NNc1nc(-c2ccccc2)cs1 | 0.9 | -0.6 | 89.5* | 15.7 | 22.4 | 12.1
CC(NCc1ccc(-c2ccccc2)cc1)C(O)c1ccccc1 (stereo not given) | 1 | 0.0 | 99.4* | 8.1 | -5.8 | 4.7
O=C(O[C@@H]1Cc2c(O)cc(O)cc2O[C@@H]1c1cc(O)c(O)c(O)c1)c1cc(O)c(O)c(O)c1 | 0.3 | nt | nt | nt | 5.4 | 74.1*
Cc1ccc(NC(=O)C2CC(=O)N/C(=N/NC(=O)c3ccc(C)cc3)S2)cc1 (stereo not given) | 0.9 | 0.1 | -8.8 | -55.3 | -10.5 | 11.6
Oc1c(N=Nc2ccccn2)ccc2ccccc12 | 0.7 | 1.6 | 100.2* | 25.6 | 11.5 | 30.0
CCc1ccc(NC2=CC(=O)C(=O)c3ccccc32)cc1 | nt | nt | nt | 16.1 | nt | nt
Cc1ccc(O)c(C(=O)c2cnc3c(c2)c(=O)n(C)c(=O)n3C)c1 | 1.1 | 0.1 | -3.1 | 4.8 | -3.0 | -12.8
O=C(NC(=S)N1CCN(c2ccc(F)cc2)CC1)C12CC3CC(CC(C3)C1)C2 | 0.9 | 0.0 | 80.1* | -5.2 | 12.2 | 5.3
COc1ccc(O)c(/C=N/n2c(-c3ccco3)csc2=Nc2cccnc2)c1 | 0.9 | 0.4 | 91.2* | 16.1 | -20.6 | 14.7
Nc1ncnc(Sc2ccccc2)c1[N+](=O)[O-] | 1 | 0.7 | 30.9 | -11.4 | -1.3 | 4.3
NC(=O)c1cc([N+](=O)[O-])cc2c1C=Cc1ccccc1O2 | 0.9 | -0.5 | 90.3* | 6.6 | 2.5 | 12.2
COc1ccc(C(=O)N2CCN(c3nc4cc(C)ccc4cc3C#N)CC2)c(OC)c1 | 0.9 | -3.7 | 63.4* | 4.6 | 2.5 | 10.1
COc1ccc(Oc2ccc(/C=C/C(=O)c3ccc(O)cc3)cc2[N+](=O)[O-])cc1 | 0.7 | -0.4 | 100.2* | 2.6 | 9.3 | 25.9
O=C(O)c1cccc(Nc2nc(Nc3ccccc3)nc(N3CCCC3)n2)c1 | 0.9 | 0.5 | -2.1 | -23.3 | -1.9 | 7.6
CCN(CC)S(=O)(=O)c1ccc(OC)c(NC(=O)CSc2cc(C)ccc2C)c1 | 0.8 | -0.1 | 72.9* | 13.5 | -0.7 | 17.4
COC(=O)COc1ccc(S(=O)(=O)NC2CCCCCC2)cc1 | 0.9 | 2.7 | 8.1 | -14.1 | -6.9 | 8.5
SMILES | Diaph act CS | DTT redox prof | Lmaj promast | PfGluPho inh | G6PDH counter | Diaph inh CS
CC1CCCCN1CCCNC(=O)c1cc(Br)c(Br)[nH]1 (stereo not given) | 0.9 | 0.6 | 92.7* | 14.9 | 18.3 | 9.5
C/C(CC1CC2=C(CC1(C)C)C(C)(C)CCC2)=N\NC(N)=S (stereo not given) | 0.9 | -0.2 | 100.5* | 25.1 | 2.4 | 14.8
O=CN1CCN(S(=O)(=O)c2ccc(S(=O)(=O)NC3CCCCC3)cc2)CC1 | nt | nt | nt | -6.3 | nt | nt
O=C(Nc1nn[nH]n1)C12CC3CC(CC(C3)C1)C2 | 0.8 | 0.2 | -0.1 | 24.5 | 12.7 | 16.5
O=C(CN1CCN(C2CCCCC2)CC1)Nc1ccccc1-c1ccccc1 | 0.9 | -0.5 | 58.7* | -9.9 | 19.4 | 13.0
CC1(C)CC(=O)C2=C(C1)c1c(ccc3ccccc13)NC2c1ccco1 (stereo not given) | 0.8 | -3.6 | 11.4 | 25.1 | 5.9 | 22.2
Cc1cc(C)c2c(=O)n(CC(=O)NCCCN3CCN(c4ccccc4F)CC3)sc2n1 | 1 | -2.5 | 7.0 | 98.5* | -7.9 | -0.6
CCc1cccc(NC(=O)C2CCN(S(=O)(=O)c3c(C)noc3C)CC2)c1 | 0.9 | 0.4 | 63.6* | -6.1 | 1.5 | 8.1
COc1ccc2cc(C#N)c(SCC(=O)N3CCCC3)nc2c1 | 0.9 | 0.7 | 54.6* | 18.9 | -53.0 | 11.5
Cc1ccccc1-c1cccc([C@@H]2C[C@H]3[C@H](CON3C)CN2Cc2cc(Cl)cc(Cl)c2)c1 | nt | nt | nt | -1.2 | nt | nt
O=C(O)c1ccc(N=Nc2c(O)ccc3ncccc23)cc1 | nt | nt | nt | 18.7 | nt | nt
C=CCc1ccccc1OCC(O)CN1CCN(C(=O)OCC)CC1 (stereo not given) | 1 | 0.2 | 67.6* | -3.2 | 2.8 | -2.7
COc1ccc(NC(=O)/C(Cl)=C(/Cl)S(=O)Cc2ccc(Cl)cc2)cn1 (stereo not given) | 0.9 | 10.1 | 100.4* | 39.5 | -2.5 | 12.2
CCOc1ccc(C(=O)CCN2CCCCC2)cc1 | 1 | -2.9 | 10.1 | 18.0 | 13.6 | 3.4
CCN(Cc1ccncc1)Cc1nc(Cc2ccccc2Cl)no1 | 1 | -0.9 | -1.2 | 5.8 | 14.6 | 4.5
c1ccc(-c2nc(NCC3CCCO3)c3oc4ccccc4c3n2)cc1 (stereo not given) | 0.9 | 0.2 | 55.0* | 3.3 | 3.4 | 12.5
O=[N+]([O-])c1ccc2nc(Cl)nc(-c3ccccc3)c2c1 | nt | nt | nt | 4.9 | nt | nt
Cc1sc(NC(=O)Cc2ccc3c(c2)OCO3)nc1-c1ccc2c(c1)CCN2C(=O)c1ccccc1F | 0.8 | 0.3 | 98.9* | 8.5 | -18.7 | 20.1
CCCN1C(=O)c2ccccc2NC1c1ccc(Cl)c(Cl)c1 (stereo not given) | nt | nt | nt | 5.5 | nt | nt
CC(/C=C/c1ccccc1)=N\NC(=O)c1ccc(Br)cc1 | 1 | 0.1 | -4.6 | 0.6 | 11.0 | 3.6
CC(C)Cn1c(N)c(C=O)c(=O)[nH]c1=O | 0.8 | -2.0 | 3.8 | -3.3 | 0.5 | 16.1
COc1ccc2[nH]c(C)c(CCN(Cc3cccs3)C(=S)Nc3ccccc3)c2c1 | 0.6 | 4.8 | 46.3 | 12.0 | -19.3 | 38.5
O=C(Cc1ccc(-n2c(=O)[nH]c3ccsc3c2=O)cc1)N1CCN(c2ccc(Cl)cc2)CC1 | 0.9 | 0.1 | 70.1* | -33.6 | 3.6 | 13.5
